Results as given in ChEMBL document CHEMBL1121608, “Modification of the 5' position of purine nucleosides. 2. Synthesis and some cardiovascular properties of adenosine-5'-(N-substituted)carboxamides” (J Med Chem, 1980).

Legend:
Canis familiaris [1] = assay: Tested for the percent increase in coronary sinus partial pressure of oxygen (PO2) in open chest anesthetized dog at intravenous dosage of 5.00 mg/kg; type: functional, Canis lupus familiaris
[2] = Lethal dose in mice after intraperitoneal administration; type: toxicity, organism-based; conditions: mouse, in vivo, ip
Outline: (§1)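 Male and female mice, three per dose group, were given the compound by the stated route in increments of 0.5 log doses. The LD50 was estimated as an approximate value.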

Canis familiaris [3] = assay: Total time in minutes elapsed from the initiation of the change until return to the pretest value of oxygen partial pressure in coronary sinus of anesthetized dog at intravenous dosage of 1 mg/kg; type: functional, Canis lupus familiaris
Outline: (§2)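 Open-chest anesthetized dogs given compound by intravenous injection. Coronary sinus PO2 was monitored, and duration was the total time in minutes from the onset of the change until return to the pretest value.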

Canis familiaris [4] = assay: tested for percent increase in coronary sinus partial pressure of oxygen (PO2) in open chest anesthetized dog at intravenous dosage of 1 mg/kg; type: functional, Canis lupus familiaris
Canis familiaris [5] = assay: tested for the percent increase in heart rate (HR) in open chest anesthetized dog at intravenous dosage of 1 mg/kg; type: functional, Canis lupus familiaris
Canis familiaris [6] = assay: Total time in minutes elapsed from the initiation of the change until return to the pretest value of oxygen partial pressure in coronary sinus of anesthetized dog at intravenous dosage of 5 mg/kg; type: functional, Canis lupus familiaris; outline: as §2
Canis familiaris [7] = assay: Total time in minutes elapsed from the initiation of the change until return to the pretest value of heart rate in coronary sinus of anesthetized dog at intravenous dosage of 1 mg/kg; type: functional, Canis lupus familiaris
Canis familiaris [8] = assay: Total time in minutes elapsed from the initiation of the change until return to the pretest value of blood pressure in coronary sinus of anesthetized dog at intravenous dosage of 1 mg/kg; type: functional, Canis lupus familiaris
Canis familiaris [9] = assay: tested for the percent increase in aortic blood pressure (BP) in open chest anesthetized dog at intravenous dosage of 1 mg/kg; type: functional, Canis lupus familiaris, Artery
Outline: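 Open-chest anesthetized dogs received intravenous doses. Aortic blood pressure was recorded as the change from control.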

Canis familiaris [10] = assay: Total time in minutes elapsed from the initiation of the change until return to the pretest value of blood pressure in coronary sinus of anesthetized dog at intravenous dosage of 5 mg/kg; type: functional, Canis lupus familiaris
Canis familiaris [11] = assay: Total time in minutes elapsed from the initiation of the change until return to the pretest value of heart rate in coronary sinus of anesthetized dog at intravenous dosage of 5.00 mg/kg; type: functional, Canis lupus familiaris
[12] = Lethal dose in mice after peroral administration; type: toxicity, organism-based; conditions: mouse, in vivo, po; outline: as §1
Canis familiaris [13] = assay: Tested for the percent increase in aortic blood pressure (BP) in open chest anesthetized dog at intravenous dosage of 5.00 mg/kg; type: functional, Canis lupus familiaris, Artery
Outline: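 Open-chest anesthetized dogs, compound given iv at the stated dose. Aortic blood pressure is reported as the change from the control (pre-dose) value. Other set-up follows the group's earlier cardiovascular protocol.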

Canis familiaris [14] = assay: tested for the percent increase in heart rate (HR) in open chest anesthetized dog at intravenous dosage of 0.10 mg/kg; type: functional, Canis lupus familiaris; conditions: dose 0.1 mg/kg
Canis familiaris [15] = assay: Total time in minutes elapsed from the initiation of the change until return to the pretest value of oxygen partial pressure in coronary sinus of anesthetized dog at intravenous dosage of 0.10 mg/kg; type: functional, Canis lupus familiaris; conditions: dose 0.1 mg/kg
Canis familiaris [16] = assay: Total time in minutes elapsed from the initiation of the change until return to the pretest value of blood pressure in coronary sinus of anesthetized dog at intravenous dosage of 0.10 mg/kg; type: functional, Canis lupus familiaris; conditions: dose 0.1 mg/kg
Outline: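 Open-chest anesthetized dogs were given the compound intravenously. Duration is the total minutes from the start of the change until return to the pretest value. Blood pressure was recorded as change from control.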

Canis familiaris [17] = assay: Total time in minutes elapsed from the initiation of the change until return to the pretest value of blood pressure in coronary sinus of anesthetized dog at intravenous dosage of 0.01 mg/kg; type: functional, Canis lupus familiaris
Canis familiaris [18] = assay: Total time in minutes elapsed from the initiation of the change until return to the pretest value of oxygen partial pressure in coronary sinus of anesthetized dog at intravenous dosage of 0.01 mg/kg; type: functional, Canis lupus familiaris
Canis familiaris [19] = assay: Total time in minutes elapsed from the initiation of the change until return to the pretest value of heart rate in coronary sinus of anesthetized dog at intravenous dosage of 0.01 mg/kg; type: functional, Canis lupus familiaris
Canis familiaris [20] = assay: Tested for the percent increase in coronary sinus partial pressure of oxygen (PO2) in open chest anesthetized dog at intravenous dosage of 0.10 mg/kg; type: functional, Canis lupus familiaris; conditions: dose 0.1 mg/kg
Canis familiaris [21] = assay: Total time in minutes elapsed from the initiation of the change until return to the pretest value of heart rate in coronary sinus of anesthetized dog at intravenous dosage of 0.10 mg/kg; type: functional, Canis lupus familiaris; conditions: dose 0.1 mg/kg
Canis familiaris [22] = assay: Tested for percent increase in coronary sinus partial pressure of oxygen (PO2) in open chest anesthetized dog at intravenous dosage of 0.01 mg/kg; type: functional, Canis lupus familiaris
Canis familiaris [23] = assay: tested for percent increase in coronary sinus partial pressure of oxygen (PO2) in open chest anesthetized dog at intravenous dosage of 0.05 mg/kg; type: functional, Canis lupus familiaris
Canis familiaris [24] = assay: Total time in minutes elapsed from the initiation of the change until return to the pretest value of blood pressure in coronary sinus of anesthetized dog at intravenous dosage of 0.05 mg/kg; type: functional, Canis lupus familiaris
Canis familiaris [25] = assay: Total time in minutes elapsed from the initiation of the change until return to the pretest value of oxygen partial pressure in coronary sinus of anesthetized dog at intravenous dosage of 0.05 mg/kg; type: functional, Canis lupus familiaris
Canis familiaris [26] = assay: tested for the percent increase in heart rate (HR) in open chest anesthetized dog at intravenous dosage of 0.05 mg/kg; type: functional, Canis lupus familiaris
Canis familiaris [27] = assay: Total time in minutes elapsed from the initiation of the change until return to the pretest value of heart rate in coronary sinus of anesthetized dog at intravenous dosage of 0.05 mg/kg; type: functional, Canis lupus familiaris

Nc1ncnc2c1ncn2C1O[C@H](C(=O)NC23CC4CC(CC(C4)C2)C3)[C@@H](O)[C@H]1O (stereo partly specified)
PO2 (Canis familiaris [1]): 209%
LD50 [2]: > 300 mg/kg
Duration (Canis familiaris [3]): 30 min
PO2 (Canis familiaris [4]): 56%
HR (Canis familiaris [5]): 55%
Duration (Canis familiaris [6]): 60 min
Duration (Canis familiaris [7]): 2 min
Duration (Canis familiaris [8]): 1 min
BP (Canis familiaris [9]): 22 mmHg
Duration (Canis familiaris [10]): 8 min
Duration (Canis familiaris [11]): 60 min
LD50 [12]: > 300 mg/kg
BP (Canis familiaris [13]): 5 mmHg

NC(=O)[C@H]1OC(n2cnc3c(N)ncnc32)[C@H](O)[C@@H]1O (stereo partly specified)
HR (Canis familiaris [14]): 72%
Duration (Canis familiaris [15]): 240 min
Duration (Canis familiaris [16]): 240 min
Duration (Canis familiaris [17]): 20 min
LD50 [2]: 5 mg/kg
Duration (Canis familiaris [18]): 25 min
Duration (Canis familiaris [19]): 25 min
LD50 [12]: 50 mg/kg
PO2 (Canis familiaris [20]): 41%
Duration (Canis familiaris [21]): 240 min
PO2 (Canis familiaris [22]): 79%

Nc1ncnc2c1ncn2C1O[C@H](C(=O)NCC2CC2)[C@@H](O)[C@H]1O (stereo partly specified)
PO2 (Canis familiaris [23]): 47%
Duration (Canis familiaris [24]): 120 min
LD50 [2]: 20 mg/kg
Duration (Canis familiaris [25]): 120 min
HR (Canis familiaris [26]): 0%
Duration (Canis familiaris [27]): 0 min
LD50 [12]: 200 mg/kg
